# Results taken from ChEMBL document CHEMBL2375295, “Site-specific and far-red-light-activatable prodrug of combretastatin A-4 using photo-unclick chemistry” (J Med Chem, 2013).
# pIC50: −log10 of the molar value. Calls of active or inactive are those of the source. The rule behind the calls is not given here.
# What was measured:
# [1] = target: T1, Tubulin (Homo sapiens) (UniProt P68371+Q9H4B7+P0DPH7+P68366+Q13509+Q71U36+P04350+Q3ZCM7+P07437+P68363+Q9BQE3+Q6PEY2+Q13885+Q9BVA1+Q9BUF5); test: Inhibition of tubulin polymerization (unknown origin) at 3 uM after 1 hr by fluorescence plate reader analysis
# [2] = test system: MCF7; test: Darktoxicity against human MCF7 cells incubated for 24 hrs followed by 30 mins incubation in dark measured after 3 days by MTT assay; type: cell-based
# Outline: (§1)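 MCF-7 cells were grown in α-MEM with 10% bovine growth serum, seeded at 5000/well and grown 24 h at 37 °C, 5% CO2. Compounds were diluted from 2 mM DMSO stocks into medium and incubated 24 h. Phototoxicity plates were shaken and irradiated at 690 nm, 5.6 mW/cm2 for 30 min. Dark plates were kept unlit for 30 min. After 3 days, MTT viability was read at A570 minus A650 and expressed as % of untreated.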
# [3] = test system: Mus musculus; test: Biodistribution in nu/nu mouse at 24 umol/kg, ip followed by irradiation with diode laser light for 1.5 hrs measured after 10 to 30 mins by optical imaging analysis; type: ADME, organism-based; conditions: in vivo
# Outline: (§2)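 The FRET probe was formulated as a Tween 80 paste, extracted into 5% dextrose, filtered, and quantified by CMP absorbance. It was given at 24 μmol/kg ip. At 1.5 h the neck region was irradiated with a 690 nm diode laser at 500 mW/cm2. Mice were under 2.5% isoflurane anesthesia, and fluorescence images were taken after 0, 10, 20 and 30 min irradiation.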
# [4] = test system: Mus musculus; test: Biodistribution in nu/nu mouse at 24 umol/kg, ip followed by irradiation with diode laser light for 1.5 hrs by optical imaging analysis; type: ADME, organism-based; conditions: in vivo, TDE = time-dependent effect
# Outline: as §2
# [5] = target: T1, Tubulin (Homo sapiens); test: Inhibition of tubulin polymerization (unknown origin) at 3 uM after 20 mins by fluorescence plate reader analysis; type: protein-complex assay
# [6] = test system: MCF7; test: Cytotoxicity against human MCF7 cells incubated for 24 hrs followed by irradiated with diode laser light for 30 mins; type: functional, cell-based; conditions: MCF7, light or radiation study
# Outline: as §1
# [7] = target: T1, Tubulin (Homo sapiens); test: Inhibition of tubulin polymerization (unknown origin) at 3 uM after 1 hr by fluorescence plate reader analysis; type: protein-complex assay
# Outline: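 Kit-based fluorescence assay: tubulin plus GTP in buffer with test agent at 3 μM final, incubated at 37 °C. Polymerization was monitored kinetically at ex 360/em 450 nm against a vehicle-only control. Inhibition was assessed after 1 h incubation, as mean ± SD of three experiments.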
# [8] = test system: MCF7; test: Ratio of IC50 for darktoxicity against human MCF7 cells to IC50 for cytotoxicity against human MCF7 cells in presence of diode laser light; type: functional
# [9] = test system: Colon 26 (Mus musculus); test: Prodrug conversion in mouse Colon 26 cells assessed as death of neighboring cells at 50 nM incubated for 24 hrs followed by irradiation with diode laser light for 15 mins measured after 48 hrs by Calcein AM live cell staining assay; conditions: colon 26, 0.05 µM
# [10] = test system: Colon 26; test: Antitumor activity against mouse Colon 26 cells allografted in BALB/c mouse at 2 umol/kg, ip qd for 2 days measured 30 mins post irradiation with diode laser light; type: functional, organism-based
# Outline: (§3)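 Colon 26 cells (2 × 10^6 in PBS) were implanted sc in the lower back-neck of 4–6-week-old BALB/c mice. Mice were used once tumors reached 3–5 mm diameter. Doses came from DMSO stocks diluted in 1% Tween 80/5% dextrose and filtered, given as 200 μL ip daily on days 0, 1 and 2. After 1.5 h mice were anesthetized (ketamine/xylazine) and tumors irradiated at 690 nm, 200 mW/cm2 for 30 min (360 J/cm2). Tumor volume was lw2/2 by caliper, and body weight was followed. Groups had six mice; control had three.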
# [11] = test system: Colon 26; test: Antitumor activity against mouse Colon 26 cells allografted in BALB/c mouse at 4 umol/kg, ip qd for 2 days measured 30 mins post irradiation with diode laser light; type: functional, organism-based
# Outline: as §3
# [12] = test system: Mus musculus; test: Toxicity in mouse Colon 26 cells allografted BALB/c mouse assessed as change in body weight at 2 to 4 umol/kg, ip qd for 2 days measured 30 mins post irradiation with diode laser light; type: organism-based; conditions: in vivo
# Outline: as §3
# [13] = test system: Colon 26 (Mus musculus); test: Prodrug conversion in mouse Colon 26 cells assessed as death of neighboring cells at 5 uM incubated for 24 hrs followed by irradiation with diode laser light for 15 mins measured after 48 hrs by Calcein AM live cell staining assay; conditions: colon 26, 5 µM
SMILES,inhibition [5],inhibition [7] [%],pIC50 [2],pIC50 [6],Ratio IC50 [8],also measured
CC(=O)O[C@H]1C(=O)[C@@]2(C)[C@H]([C@H](OC(=O)c3ccccc3)[C@]3(O)C[C@H](OC(=O)[C@H](O)[C@@H](NC(=O)c4ccccc4)c4ccccc4)C(C)=C1C3(C)C)[C@]1(OC(C)=O)CO[C@@H]1C[C@@H]2O,–,–,–,–,–,inhibition [1]: Active
COc1ccc(/C=C\c2cc(OC)c(OC)c(OC)c2)cc1O [COMBRETASTATIN A4],–,–,8.05,–,–,–
CCN(CC)c1ccc2c(-c3ccccc3C(=O)OCN3CCN(/C=C/OC(=O)COc4ccc(-c5c6nc(c(-c7ccccc7)c7ccc(s7)c(-c7ccccc7)c7nc(c(-c8ccccc8)c8ccc5s8)C=C7)C=C6)cc4)CC3)c3ccc(=[N+](CC)CC)cc-3oc2c1.[Cl-],–,–,–,–,–,Drug uptake [3]: Active; Drug uptake [4]: tde
O=C(O)COc1ccc(-c2c3nc(c(-c4ccccc4)c4ccc(s4)c(-c4cccs4)c4nc(c(-c5ccc(OCC(=O)O)cc5)c5ccc2s5)C=C4)C=C3)cc1,–,–,–,–,–,Drug metabolism [13]: Not Active

# The next lines start with results.
inhibition [5],inhibition [7] [%],SMILES,pIC50 [2],pIC50 [6],Ratio IC50 [8],also measured
inactive,9,COc1ccc(/C=C\c2cc(OC)c(OC)c(OC)c2)cc1OCCCN1CCN(C(=O)COc2ccc(-c3c4nc(c(-c5ccccc5)c5ccc(s5)c(-c5ccccc5)c5nc(c(-c6ccccc6)c6ccc3s6)C=C5)C=C4)cc2)CC1,5.74,5.97,1.7,–
inactive,6,COc1ccc(/C=C\c2cc(OC)c(OC)c(OC)c2)cc1OC(=O)/C=C/N1CCC(COC(=O)COc2ccc(-c3c4nc(c(-c5ccccc5)c5ccc(s5)c(-c5ccccc5)c5nc(c(-c6ccccc6)c6ccc3s6)C=C5)C=C4)cc2)CC1,6.79,7.55,6,Drug metabolism [9]: Active; Activity [10]: Active; Activity [11]: Active; Activity [12]: Non-toxic
